# Measurements published in article PMC5590686 (Drug Design, Development and Therapy, 2017).
# Assays:
# Calu-3 cells = conditions: Calu-3 monolayer, cited from earlier work
# [1] = system: TJ proteins ZO-1, claudin-1, F-actin; test: Immunofluorescence of TJ proteins in RNECs; type: cell-based, rat; conditions: 3 h; puerarin 50, peoniflorin 20, menthol 25 μg/mL
# How it was run: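 Monolayers grown on PET Transwell membranes (5×10^5 cells/cm2) were exposed to compound media for 3 h at 37°C. They were fixed in cold 4% paraformaldehyde for 30 min and blocked 1 h in goat serum. Anti-ZO-1 or anti-claudin-1 (1:100) was applied overnight at 4°C, then TRITC/FITC secondaries; F-actin was stained with phalloidin (1:150, 30 min, RT), with DAPI counterstain. Fluorescence/confocal imaging used identical settings; AOD = IntDen/Area, expressed as percentage.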
# P-gp = test: Rho 123 efflux/accumulation by flow cytometry; type: cell-based, rat; conditions: puerarin 50, peoniflorin 20, menthol 25 μg/mL
# [2] = rats, cited from earlier work
# [3] = Bidirectional transport of puerarin across RNEC monolayers; type: in vitro ADME; conditions: Sprague Dawley, rat
# How it was run: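 RNECs from a male Sprague Dawley rat nasal epithelium, passage 2–3, were seeded at 5×10^5 cells/cm2 on collagen-coated 0.4-μm PET Transwell membranes and grown 3 days at air interface until TEER >500 Ω·cm2. Monolayers were HBSS-washed and equilibrated 30 min at 37°C. Drug was dosed apical or basolateral with shaking at 37°C, receiver sampled 30–180 min, and quantified by C18 HPLC-UV at 250 nm. Papp = regression dQ/dt over donor C and area; ER calculated from both directions.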
Papp A→B at 180 min [3],Papp B→A at 180 min [3],Papp at 180 min [3],efflux ratio at 180 min [3],SMILES,effect of coadministration on Papp of puerarin (Calu-3 cells),"immunostaining / AOD of ZO-1, claudin-1 and F-actin versus control [1]",effect on P-gp function (Rho 123 retention) (P-gp),ability of puerarin to target the brain via intranasal administration ([2]; intranasal versus injection and oral),"bioavailability of puerarin following intranasal administration ([2]; intranasal versus oral, plasma and brain by HPLC)",Papp of puerarin bidirectional transport (Calu-3 cells; both directions),efflux ratio (ER) (Calu-3 cells)
–,–,–,–,CC1CCC(C(C)C)C(O)C1 (centres unmarked) [menthol],significantly (P<0.05) improved,weaker than that of the control group,inhibited the function of P-gp,–,–,–,–
–,–,–,–,C[C@@]12C[C@@]3(O)O[C@@H](O1)[C@]1(COC(=O)c4ccccc4)[C@H]3C[C@@]12O[C@@H]1O[C@H](CO)[C@@H](O)[C@H](O)[C@H]1O [peoniflorin],remained unaltered,–,inhibited the function of P-gp,–,–,–,–
1.27 to 1.31 ×10⁻⁶ cm/s,1.35 to 1.41 ×10⁻⁶ cm/s,< 1.5 ×10⁻⁶ cm/s,< 2,"O=c1c(-c2ccc(O)cc2)coc2c([C@@H]3O[C@H](CO)[C@@H](O)[C@H](O)[C@H]3O)c(O)ccc12 [puerarin, Puerarin]",–,–,inhibited the function of P-gp,higher than that with injection and oral administration,significantly higher than that of oral administration,< 1.5 ×10⁻⁶ cm/s,< 1.5
